The text below walks through data of ChEMBL document CHEMBL3779799, “Antifibrotic and anticancer action of 5-ene amino/iminothiazolidinones” (Eur J Med Chem, 2016).

Series [1] has as its system HFL1. Nature of the series: Antifibrotic activity in HFL1 cells assessed as inhibition of cell viability at >1 uM after 48 hrs by sulforhodamine B assay relative to control. Format: functional. The conditions noted are these: Homo sapiens, HFL1, 48 h. In a few lines:
(§1)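 HFL-1 human fetal lung fibroblasts (DMEM, 10% FCS, passages 14–18) seeded at 8000 cells/well, attached overnight, then exposed to a range of concentrations for 48 h in triplicate. Cells were fixed with TCA and stained with 0.4% SRB, bound dye was solubilized in Tris, and OD was read at 570 nm relative to control.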

Series [2] in a line: Cytotoxicity against human NCI60 cells assessed as cell growth at 10^-5 M after 48 hrs by sulforhodamine B assay relative to control. Format: functional. The conditions noted are these: NCI60, 48 h, read-out: Activity. Summed up: (§2)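 NCI ~60 human tumor cell line one-dose screen covering nine cancer types. Cells were preincubated 24–48 h, then exposed to compound at 10^-5 M for 48 h. SRB protein staining was the endpoint, and growth percent was calculated versus untreated control cells.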

Series [3] in a line: Cytotoxicity against human MOLT4 cells assessed as cell growth at 10^-5 M after 48 hrs by sulforhodamine B assay relative to control. Format: functional. The settings on record: MOLT-4, 48 h, read-out: Activity. In a few lines: as §2
For orientation: Sulforhodamine B stains cellular protein and so reports cell mass.

In the next series the test system is NCI-H522. Put plainly: Cytotoxicity against human NCI-H522 cells assessed as cell growth at 10^-5 M after 48 hrs by sulforhodamine B assay relative to control. It is filed as functional. The conditions noted are these: NCI-H522, 48 h, read-out: Activity. In a few lines:
as §2

A short description of series [4]: Cytotoxicity against human UO31 cells assessed as cell growth at 10^-5 M after 48 hrs by sulforhodamine B assay relative to control. It is filed as functional. The settings on record: UO-31, 48 h, read-out: Activity. In a few lines: as §2
The test system of series [5] is HFL1. Nature of the series: Antifibrotic activity in HFL1 cells assessed as inhibition of cell viability after 48 hrs by sulforhodamine B assay. Format: functional, cell-based. The settings on record: Homo sapiens, HFL1, 48 h. In a few lines:
as §1

Series [6] is described as follows: Cytotoxicity against human RPMI8226 cells assessed as cell growth at 10^-5 M after 48 hrs by sulforhodamine B assay relative to control. Format: functional. The settings on record: RPMI-8226, 48 h, read-out: Activity. In a few lines:
as §2

Series [7] in a line: Antioxidant activity assessed as inhibition of superoxide anion generation measured for 3 mins by nitro blue tetrazolium assay. It is filed as physicochemical. Summed up: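 Cell-free superoxide generated by xanthine (1 mM) and xanthine oxidase (0.11 U/mL), with NBT (50 µM) as detector. Compounds in DMSO were tested up to 10 µM, with DMSO held at 0.1%. NBT reduction rate (dA560/dt) was read spectrophotometrically over 3 min from the linear part.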

Series [8] relates to MDA-MB-435. Put plainly: Cytotoxicity against human MDA-MB-435 cells assessed as cell growth at 10^-5 M after 48 hrs by sulforhodamine B assay relative to control. The settings on record: MDA-MB-435, 48 h, read-out: Activity. Format: functional. Summed up:
as §2

Series [9] is described as follows: Cytotoxicity against human SNB75 cells assessed as cell growth at 10^-5 M after 48 hrs by sulforhodamine B assay relative to control. It is filed as functional. The conditions noted are these: SNB-75, 48 h, read-out: Activity. Summed up:
as §2

Series [10] can be described thus: Cytotoxicity against human SF295 cells assessed as cell growth at 10^-5 M after 48 hrs by sulforhodamine B assay relative to control. It is filed as functional. The settings on record: SF-295, 48 h, read-out: Activity. Summed up: as §2
Another series relates to MCF7. Nature of the series: Growth inhibition of human MCF7 cells after 48 hrs by sulforhodamine B assay. It is filed as functional. The settings on record: MCF7, 48 h. In a few lines: (§3)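 NCI ~60-cell-line panel with five 10-fold dilutions (10^-4 to 10^-8 M) and 48 h continuous exposure, using an SRB endpoint. Percentage growth was derived from time-zero, control and treated absorbances. […] Values are expressed as > or < when outside the tested range.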

The test system of a further series is KM12. Nature of the series: Growth inhibition of human KM12 cells after 48 hrs by sulforhodamine B assay. It is filed as functional. The settings on record: KM12, 48 h. In a few lines: as §3
A further series has as its system U-251. Put plainly: Growth inhibition of human U251 cells after 48 hrs by sulforhodamine B assay. The settings on record: U-251, 48 h. Format: functional. Summed up: as §3
Series [11] is described as follows: Growth inhibition of human RPMI8226 cells after 48 hrs by sulforhodamine B assay. It is filed as functional. The conditions noted are these: RPMI-8226, 48 h. Summed up: as §3
Series [12] is described as follows: Growth inhibition of human SW620 cells after 48 hrs by sulforhodamine B assay. It is filed as functional. The conditions noted are these: SW-620, 48 h. Summed up: as §3
The subject of a further series is SR. Nature of the series: Growth inhibition of human SR cells after 48 hrs by sulforhodamine B assay. It is filed as functional. In a few lines: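 NCI 60-cell-line panel, five-dose screen: cells inoculated and preincubated 24-48 h, then exposed continuously for 48 h to five 10-fold dilutions from 10^-4 to 10^-8 M. Protein measured by SRB staining at time zero, in untreated control and in treated wells.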

Series [13] in a line: Growth inhibition of human OVCAR3 cells after 48 hrs by sulforhodamine B assay. Format: functional. The conditions noted are these: OVCAR-3, 48 h. In a few lines: as §3
Series [14] is described as follows: Growth inhibition of human NCI60 cells after 48 hrs by sulforhodamine B assay. It is filed as functional. The settings on record: NCI60, 48 h. Summed up: (§4)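 NCI ~60-cell-line panel with five 10-fold dilutions (10^-4 to 10^-8 M) and 48 h continuous exposure, using an SRB endpoint. Percentage growth was derived from time-zero, control and treated absorbances. Values are expressed as > or < when outside the tested range.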

A short description of series [15]: Growth inhibition of human HCT116 cells after 48 hrs by sulforhodamine B assay. It is filed as functional. The conditions noted are these: HCT-116, 48 h. Summed up: as §4
Series [16] relates to MDA-MB-435. Put plainly: Growth inhibition of human MDA-MB-435 cells after 48 hrs by sulforhodamine B assay. It is filed as functional. The settings on record: MDA-MB-435, 48 h. In a few lines:
as §3

[17] abbreviates: read-out: LC50 (the source's name).

Broadly, the IC50 is the concentration that gives 50% inhibition. The GI50 is the concentration at which growth is held to half of that of the control. Low values mean greater sensitivity of the cells, high ones lower sensitivity of the cells.

For the molecule `CN(C1=NC(=O)/C(=C2/C(=O)Nc3ccccc32)S1)c1ccc(O)cc1`, the figures for the Emax (in the series on HFL1 [1]; in series [7] (0.05 h)) were 27.3% and 71.7%, respectively. Also, the growth at 10 µM is 85.6% in series [2]; 60.2% in series [3]; 65.2% in the series on NCI-H522; 21.4% in series [4]; 55.2% in [6]. Moreover, the IC50 in the series with HFL1 [5] stood at 1780 nM; in series [7] it was 350 nM.
`COc1ccc(-c2nnc(NC3=NC(=O)/C(=C/c4ccc(N(C)C)cc4)S3)o2)cc1`: the Emax in the series with HFL1 [1] came to 52.4%. For the same molecule, the growth at 10 µM in series [2] stood at 92.8%; in the series on MDA-MB-435 [8] it was 47.8%; in series [9], 60.4%; in [10], 69.8%. In the series with HFL1 [5], the IC50 was 150 nM.
As to `O=C1N=C(Nc2ccc(O)cc2)S/C1=C\c1ccccc1`, the GI50 with MCF7 was determined as 250 nM; in the series on KM12 it was 870 nM; in the series with U-251 it was 680 nM; in series [11], 600 nM; in series [12], 470 nM; with SR, 90 nM. Moreover, the GI50 in series [13] is 710 nM; in series [14], 12900 nM; in [15] it was 320 nM; in the series with MDA-MB-435 [16] it was 210 nM. Also, the TGI (with MCF7; in the series on KM12; in the series on U-251; in series [11]; in series [12]; in series [13]) was above 100000 nM in each case. Besides, the TGI in series [14] (read-out: pTGI (converted)) was 89100 nM; in series [15], above 100000 nM; in the series on MDA-MB-435 [16] it was 920 nM. Besides, the CC50 (with MCF7 (setting [17]); in the series on KM12 (setting [17]); in series [11] (setting [17]); in series [12] (setting [17]); with SR (setting [17]); in [13] (setting [17])) was above 100000 nM throughout. The figures for the CC50 (in series [14] (read-out: pLC50 (the source's name) (converted)); in series [15] (setting [17]); in the series with MDA-MB-435 [16] (setting [17])) were 100000 nM, above 100000 nM and above 100000 nM, respectively. For the same molecule, the Emax with HFL1 [1] is 23.8%. In the series with U-251, this molecule displayed an LC50 (concentration killing 50% of cells) above 100000 nM. For the same molecule, the IC50 with HFL1 [5] was 90 nM.
